GPR7 antagonist: blocks human GPR7 receptor signaling; P48145; GPR7-expressing cells, fluorescence antagonist assay; inhibition, % at 4.4 µM; hit rate 1.1% among 290,000; AID 1861; in the data active means inhibition above about 16%, passing the limit was not always enough;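 further: cells stimulated with the agonist NPW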
OX1R antag-1: OX1R (human) antagonism. inhibition, % at 6.6 µM. O43613. OX1R-expressing cells, FRET antagonist read-out. hit rate 1.8% among 330,000; in the data active means inhibition mostly above about 38%, no sharp cut-off; inactive means mostly below about 40%
Target sequence (O43613 whole entry, looked up): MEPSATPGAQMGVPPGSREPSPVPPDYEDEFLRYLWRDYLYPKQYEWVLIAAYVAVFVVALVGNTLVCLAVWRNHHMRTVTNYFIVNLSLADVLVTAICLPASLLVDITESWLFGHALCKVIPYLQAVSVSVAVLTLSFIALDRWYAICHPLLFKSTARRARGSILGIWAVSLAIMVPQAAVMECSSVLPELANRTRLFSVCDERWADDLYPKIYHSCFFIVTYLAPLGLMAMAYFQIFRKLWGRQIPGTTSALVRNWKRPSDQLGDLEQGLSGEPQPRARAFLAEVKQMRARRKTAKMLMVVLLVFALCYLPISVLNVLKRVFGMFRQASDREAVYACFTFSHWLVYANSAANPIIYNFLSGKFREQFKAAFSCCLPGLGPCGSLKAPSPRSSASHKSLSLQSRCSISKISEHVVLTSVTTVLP
OX1R antag-2: blocks the human orexin 1 receptor | hit rate 0.43% among 330,000 | O43613 | AID 434989 | CHO/OX1R cells, Fluo-8 calcium fluorescence, orexin A | inhibition, % at 5 µM;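 active means inhibition above its plate's threshold, mean inhibition of all tested compounds on the plate plus 3 SD, cut at about 37% in these data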
TAAR1 antag: human TAAR1 antagonism; CHO RD-HGA16 TAAR1, Fluo-8 calcium fluorescence, antagonist; Q96RJ0; hit rate 1.5% among 360,000; inhibition, % at 3 µM; AID 624466;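 active means inhibition above a per-plate cutoff, the mean inhibition of test compounds on that plate plus 3 SD, cut at about 49% in these data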
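Test system: hTAAR1-expressing CHO RD-HGA16 cells, Gα16-coupled; Probe or stimulus: EC80 β-phenethylamine stimulus; Compound dosing: single nominal final test compound concentration of 3 µM; Timing: 140 s kinetic read after compound, 140 s after agonist; Signal: Fluo-8 calcium-sensitive fluorescence; Measure: % inhibition of agonist calcium response; Controls: DMSO and EC80 PEA controls.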
TAAR1 ag: agonists of human TAAR1; CHO RD-HGA16 TAAR1, Fluo-8 calcium fluorescence; vehicle wells 0%, saturating PEA agonist 100%; activation, % at 3 µM; Q96RJ0; AID 624467; hit rate 0.99% among 360,000;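 active means activation above the mean activation of all test compounds in the run plus 3 SD, cut at about 38% in these data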
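Repeats: no replicates (n 1) | Material: CHO-derived RD-HGA16 cells with stable Gα16 and human TAAR1 | Technique: Kinetic Fluo-8 calcium fluorescence | Schedule: 17-24 h seeding, 75 min 37 °C dye, 30 min RT | Evaluation: % activation from peak over basal fluorescence ratio, DMSO-to-PEA scaled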
CHO parental Ca: signal in parental CHO cells, OX1R antagonist counter-screen. parental CHO-K1, ATP-induced calcium, Fluo-8 fluorescence. inhibition, % at 5.6 µM. hit rate 0.63% among 330,000;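 active means inhibition above that plate's mean sample inhibition plus 3 SD, cut at about 26% in these data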
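Assay system – parental CHO cells · Reagent – ATP stimulus · Detection – intracellular calcium via Fluo-8 no-wash fluorescent dye · Evaluation – percent inhibition of ATP-evoked calcium rise, normalized to controls · Controls – ATP wells versus no-ATP DMSO wells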
GPR7 antag cf: confirmation of human GPR7 antagonists | GPR7-expressing cells, calcium fluorescence antagonist mode | hit rate 52% among 2,400 | shares compounds with GPR7 antagonist | inhibition, % at 4.4 µM; in the data active means inhibition above about 24%;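 further: stimulated with the GPR7 agonist NPW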
MCHR1 antag: antagonizes human MCHR1, a GPR7 antagonist counter-screen. shares compounds with GPR7 antagonist. MCHR1-expressing cells, fluorescence antagonist assay. inhibition, % at 4.4 µM. hit rate 62% among 2,400. AID 2148; in the data active means inhibition above about 22%
A number is an active result; - = inactive; . = no result shown; ! = a repeat was not active. An excerpt weighted towards active compounds, which were near 4.6% of everything screened.

SMILES	GPR7 antagonist	OX1R antag-1	OX1R antag-2	TAAR1 antag	TAAR1 ag	CHO parental Ca	GPR7 antag cf	MCHR1 antag
O=C(COC(=O)c1ccccc1F)c1ccc(-n2nncc2-c2ccco2)cc1	22	-	-	-	-	-	-	26
CNC(=O)C1C2C=CC3(O2)C1C(=O)N(C1CC1)C3C(=O)NCc1ccc(OC)cc1 (configuration not stated)	25.1	-	-	-	-	-	-	-
Cc1ccc(-c2cc(C(=O)Nc3cnn(C(C)C)c3)no2)cc1	-	-	-	-	-	-	.	.
CN1CCN(c2oc(COc3ccc(-c4ccccc4)cc3)nc2C#N)CC1	26.8	-	-	-	-	-	-	40.7
NCC12CC3CC(C1)CC(c1ccc(Br)cc1)(C3)C2	47.6	-	-	-	41.6	-	28.7	32.8
Cc1nn(-c2ccc(F)cc2)c(Cl)c1/C=C(\CC(=O)O)c1nc2ccccc2s1	31.4	-	-	-	-	-	-	-
CC(=O)Nc1ccc(S(=O)(=O)N(CCCN2CCOCC2)Cc2cccs2)cc1	25	-	-	-	-	-	-	-
O=S(=O)(c1ccccc1)N1CCCc2nc(-c3ccccc3)ccc21	.	.	.	-	-	.	.	.
C/C(=N/NC(=O)CCc1ccccc1)c1ccc2c(c1)OCO2	26	.	.	-	-	.	-	-
CS(=O)(=O)N(CC(=O)N1CCN(Cc2ccc3c(c2)OCO3)CC1)Cc1ccc(Cl)cc1	24.8	-	-	-	-	-	38.4	55.9
Cc1ccc(S(=O)(=O)N(C)c2ccc(OCC(=O)Nc3cccc(-n4cnnn4)c3C)cc2)cc1	22	-	-	-	-	-	-	33
O=C(NS(=O)(=O)Oc1cccc(F)c1)OC[C@@H]1CCCN2CCCCC12 (some centres not stated)	22.6	-	-	-	-	-	-	-
O=C(C1CCCCC1)N1CCN=C1SCc1cccc([N+](=O)[O-])c1	48	-	-	-	-	-	-	-
CCOC(=O)c1ccc(CNC(=O)c2cc(COc3ccccc3SC)on2)o1	44	-	-	-	-	-	-	45
COc1ccccc1N(C(=O)CNC(=O)c1ccco1)C(C(=O)NC1CCCC1)c1ccco1 (configuration not stated)	24.4	-	-	-	-	-	-	-
CN(C)c1nc2ccccc2c(N)c1-c1ccccc1	-	-	-	.	.	-	.	.
COc1ccc(N(C)S(=O)(=O)c2cccc(C(=O)NC3CCCC3)c2)cc1	39.0	-	-	-	-	-	43.3	23.6
O=C(OCC(=O)N1CCN(c2ccccc2)CC1)c1ccc(O)cc1O	26	-	-	-	-	-	-	-
COc1cc(NC(=O)c2ccccc2Cl)ccc1NC(=O)c1cccs1	-	-	-	-	-	-	.	.
CNC[C@@H](CC1CCCCC1)NC[C@H](CC(C)C)NCCc1cccc(C(F)(F)F)c1	56	-	-	-	-	-	73	88
Cc1c(C(=O)N2CC(C(=O)N3CCCCC3)Oc3ccccc32)oc2ccccc12 (configuration not stated)	.	.	.	-	-	.	.	.
O=C(Nc1ccccc1)Nc1ccc(Br)c(Cl)c1	28.9	-	-	-	-	28.8	49.5	56.6
COc1ccc(CNC(=O)CN2C(=O)c3ccccc3C2=O)cc1	-	-	-	-	-	-	.	.
COc1ccc(C2N(c3ccc(Cl)cc3)N=C(C(C)=O)N(C)N2C(C)=O)cc1 (configuration not stated)	-	-	-	-	-	-	.	.
CCN(CC)CCSc1nc2ccccc2c(=S)n1-c1ccccc1	40	-	-	-	-	-	40	39
SMILES	GPR7 antagonist	OX1R antag-1	OX1R antag-2	TAAR1 antag	TAAR1 ag	CHO parental Ca	GPR7 antag cf	MCHR1 antag
Nc1nc2n(n1)C(c1ccccc1)CC(c1ccc(F)cc1)N2 (configuration not stated)	-	-	-	-	-	-	.	.
CN(c1ccc(C(=O)N2CCN(Cc3ccccc3)CC2)cc1)S(=O)(=O)c1ccc(Cl)cc1	31.8	-	-	-	-	-	-	33.2
Cc1ccc(C)c(N2CCN(CCCNC(=O)Cn3cccc3C(=O)c3ccccc3C)CC2)c1	28.4	-	-	-	-	-	35.5	65.1
Cc1ccc2c(c1)[C@@H]1CN(C)CC[C@@H]1N2S(=O)(=O)c1ccc(F)cc1	-	-	-	-	-	-	.	.
CC1=CC(=O)[C@@H](OC(=O)Nc2ccc(C)cc2)[C@@H](c2ccccc2Br)N1C	.	.	.	-	-	.	.	.
CCCCC(O)(CCCC)C(=O)NN(C(=O)OC)c1ccc(C)cc1	23	-	-	-	-	-	-	-
COc1ccc(CCNC(=S)NC(=O)c2ccc(Br)cc2)cc1OC	-	-	-	-	-	-	.	.
COc1ccc2[nH]c(=O)c(CN(Cc3ccccc3OC)Cc3nnnn3CC3CCCO3)cc2c1 (configuration not stated)	-	-	-	-	-	-	.	.
CC1CCCN(S(=O)(=O)c2ccc(S(=O)(=O)NC(C)c3cccs3)cc2)C1 (configuration not stated)	47.9	-	-	-	-	-	53.2	31.9
CCOc1ccc2c(c1)nc(NCCCO)n2Cc1ccccc1	-	-	-	-	-	-	.	.
CC(=O)c1ccc(Oc2ncnc3sccc23)cc1	-	-	-	-	-	-	.	.
O=Cc1cnc(N2CCN(c3ccccc3)CC2)s1	-	-	-	-	-	-	.	.
CCCOc1ccc(-c2csc(N)n2)cc1[N+](=O)[O-]	26.9	-	-	-	-	-	-	26.5
Cn1c(Cc2ccccc2)nnc1SCC(=O)NC1CCCC1	39.3	-	-	-	-	-	-	-
CCc1ccc(NC(=O)C/C(C)=N/NC(=O)COc2ccc(C)cc2Br)cc1	42	-	-	-	-	-	-	-
COCCN(C(=O)CCC(=O)Nc1ccccn1)C(C(=O)NC(C)C)c1ccc(C)cc1 (configuration not stated)	-	-	-	-	-	-	.	.
COc1ccc(CN(C)C(=O)C23CC4CC(CC(Cl)(C4)C2)C3)c(OC)c1OC	24.8	-	-	-	-	-	-	23.3
CC1Sc2ccc(S(=O)(=O)N3CCC(C(=O)Nc4ccc(Cl)cc4)CC3)cc2NC1=O (configuration not stated)	61	-	-	-	-	54	68	70
Cc1nnc(NC(=O)CSc2nc3ccccc3o2)s1	-	-	-	-	-	-	.	.
COc1ccc(NC(=S)N(Cc2ccc(C)cc2)Cc2ccccn2)cc1	25.0	-	-	-	-	-	-	-

Bioassay records (PubChem BioAssay)
